Measured values: article PMC5651194 (Cellular signalling, 2017)

How the values were obtained:
human PDE7A = human PDE7A (Homo sapiens, UniProt Q13946); experiment: In vitro PDE assay; format: biochemical
Procedure, shortened: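 Human PDE7 enzymes (PDE7A recombinant) assayed with 10nM cAMP substrate. Stopped during linear phase with 0.2 M ZnSO4, conversion kept near 50%. Product 5′-AMP removed by 0.25 N Ba(OH)2 precipitation and 15 min centrifugation. Remaining supernatant radioactivity read in scintillation fluid.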

PDE8A = conditions: not a hit; cited from earlier work
human PDE11A4 = human PDE11A4 (Homo sapiens, UniProt Q9HCR9); experiment: In vitro PDE assay; format: biochemical
Procedure, shortened: (§1)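 Recombinant PDE (human PDE1C, PDE3B, PDE5A1, PDE8A, PDE9A2, PDE10A1, PDE11A4; rat PDE2A) incubated with radiolabelled cyclic nucleotide substrate. Stopped in linear phase with 0.2 M ZnSO4, hydrolysis ≤~50%. 5′-nucleotide precipitated with 0.25 N Ba(OH)2 and spun down for 15 min. Supernatant radioactivity measured by scintillation counting.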

[1] = tested on: yeast strains that express human PDE4A1, PDE4B2, PDE4D3, PDE7A1 or PDE7B1; experiment: 5FOA growth assay, dose response; format: cell-based; conditions: dose response 0.05 μM to 50 μM
[2] = tested on: S. pombe strain that expresses Git2 adenylyl cyclase and human PDE4B2; experiment: Stationary phase viability of yeast; format: cell-based; conditions: 10μM BC54, three days in stationary phase
Procedure, shortened: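 S. pombe CHP1346 (git2+ cgs2-2) transformants expressing PDE4B2 or no PDE, plus CHP1207 (git2Δ cgs2-2) with PDE4B2. Grown to stationary phase for three days in EMM-leucine ± 10μM test compound. Diluted 100-fold in YES, then four 10-fold serial dilutions. Spotted onto YES, grown at 30°C and photographed.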

human PDE9A2 = human PDE9A2 (Homo sapiens, UniProt O76083); experiment: In vitro PDE assay; format: biochemical
Procedure, shortened: as §1

Human PDE4B2 = Human PDE4B2 (Homo sapiens, UniProt Q07343); experiment: In vitro PDE assay; format: biochemical
rat PDE2A = rat PDE2A (Rattus norvegicus, UniProt Q01062); experiment: In vitro PDE assay; format: biochemical
Procedure, shortened: as §1

murine PDE4B3 = murine PDE4B3 (Mus musculus, UniProt Q8VBU5); experiment: Yeast-based HTS; format: cell-based; conditions: duplicate plates, OD600 after 48 h
Procedure, shortened: (§2)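 S. pombe gpa2Δ strains carrying the PKA-repressed fbp1-ura4+ reporter, with the PDE replacing endogenous Cgs2, grown in 5FOA medium. Compounds from 5 mg/mL stocks were pinned in. OD600 read after 48 h at 30°C. Run on duplicate plates; composite Z = replicate Z-score vector scaled by cosine correlation with the diagonal. Controls: 0.2% DMSO (negative), 5 mM cAMP (positive).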

Human PDE4D2 = Human PDE4D2 (Homo sapiens, UniProt Q08499); experiment: In vitro PDE assay; format: biochemical
Procedure, shortened: (§3)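 Radiolabelled cAMP hydrolysis with cAMP substrate at 40nM. Reactions stopped in linear phase with 0.2 M ZnSO4, hydrolysis limited to ~50% conversion. 5′-AMP precipitated with 0.25 N Ba(OH)2 and pelleted by centrifugation for 15 min. Supernatant radioactivity counted by scintillation.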

[3] = tested on: TNFα production by LPS-stimulated macrophage (U937 cells); experiment: TNFα assay; format: cell-based; conditions: 20μM
murine PDE4A1 = murine PDE4A1 (Mus musculus, UniProt O89084); experiment: Yeast-based HTS; format: cell-based; conditions: duplicate plates, OD600 after 48 h
Procedure, shortened: as §2

rat PDE4A5 = rat PDE4A5 (Rattus norvegicus, UniProt P54748); experiment: Yeast-based HTS; format: cell-based; conditions: duplicate plates, OD600 after 48 h
Procedure, shortened: as §2

human PDE7A1 = human PDE7A1 (Homo sapiens, UniProt Q13946); experiment: Yeast-based HTS; format: cell-based; conditions: duplicate plates, OD600 after 48 h
Procedure, shortened: as §2

PDE7B [4] = molecular target: PDE7B (Homo sapiens, UniProt Q9NP56); experiment: In vitro PDE assay; format: biochemical
Human PDE4A10 = Human PDE4A10 (Homo sapiens, UniProt P27815); experiment: In vitro PDE assay; format: biochemical
Procedure, shortened: as §3

human PDE5A1 = human PDE5A1 (Homo sapiens, UniProt O76074); experiment: In vitro PDE assay; format: biochemical
Procedure, shortened: as §1

human PDE1C = human PDE1C (Homo sapiens, UniProt Q14123); experiment: In vitro PDE assay; format: biochemical
Procedure, shortened: as §1

CLL cells = experiment: CLL apoptosis assay; format: cell-based, human; conditions: 20μM, 48 h, median and standard deviation of three assays
Procedure, shortened: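 PBMC from heparinized blood of CLL patients, isolated on Histopaque 1077 and washed. Plated at 1 million cells/well in RPMI 1640 with 10% FBS, 20 mM L-glutamine and penicillin/streptomycin. Exposed to 20μM test compound or vehicle for 48 h at 37°C, 5% CO2. Harvested, stained 10 min at 37°C with Hoechst 33342 (0.25 μg/mL final), then analysed by flow cytometry.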

human PDE3B = human PDE3B (Homo sapiens, UniProt Q13370); experiment: In vitro PDE assay; format: biochemical
Procedure, shortened: as §1

[5] = tested on: PDE4 and PDE7 relative to PDE2A and PDE11A; experiment: Selectivity from in vitro PDE assays; format: biochemical
human PDE8A = human PDE8A (Homo sapiens, UniProt O60658); experiment: In vitro PDE assay; format: biochemical
Procedure, shortened: as §1

human PDE10A1 = human PDE10A1 (Homo sapiens, UniProt Q9Y233); experiment: In vitro PDE assay; format: biochemical
Procedure, shortened: as §1

PDE11A = conditions: very weak hit; cited from earlier work
[6] = tested on: IL-2 production by PMA-PHA stimulated Jurkat T cells; experiment: IL-2 assay; format: cell-based; conditions: 20μM
[7] = molecular target: mutant PDE4B2^T407A catalytic domain (Homo sapiens, UniProt Q07343, T579A); experiment: In vitro enzyme assay, catalytic domain purified from E. coli; format: biochemical
PDE7A = conditions: cited from earlier work
PDE7B [8] = conditions: cited from earlier work

Chain of PDE7B (Homo sapiens, UniProt Q9NP56) (Q9NP56 whole entry): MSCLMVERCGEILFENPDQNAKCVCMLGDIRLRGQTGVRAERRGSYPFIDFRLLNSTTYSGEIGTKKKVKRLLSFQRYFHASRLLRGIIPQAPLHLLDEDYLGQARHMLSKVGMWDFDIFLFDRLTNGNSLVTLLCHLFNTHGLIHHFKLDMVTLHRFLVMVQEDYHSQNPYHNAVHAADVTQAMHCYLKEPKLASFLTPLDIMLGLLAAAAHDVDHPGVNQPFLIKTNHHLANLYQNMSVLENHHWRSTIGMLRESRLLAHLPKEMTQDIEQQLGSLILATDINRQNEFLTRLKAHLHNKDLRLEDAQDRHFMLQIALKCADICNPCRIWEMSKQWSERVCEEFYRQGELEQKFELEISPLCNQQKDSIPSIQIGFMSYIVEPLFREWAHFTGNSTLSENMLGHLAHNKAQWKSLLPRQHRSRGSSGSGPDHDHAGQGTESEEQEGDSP
Chain of mutant PDE4B2^T407A catalytic domain (Q07343 324-659 T579A): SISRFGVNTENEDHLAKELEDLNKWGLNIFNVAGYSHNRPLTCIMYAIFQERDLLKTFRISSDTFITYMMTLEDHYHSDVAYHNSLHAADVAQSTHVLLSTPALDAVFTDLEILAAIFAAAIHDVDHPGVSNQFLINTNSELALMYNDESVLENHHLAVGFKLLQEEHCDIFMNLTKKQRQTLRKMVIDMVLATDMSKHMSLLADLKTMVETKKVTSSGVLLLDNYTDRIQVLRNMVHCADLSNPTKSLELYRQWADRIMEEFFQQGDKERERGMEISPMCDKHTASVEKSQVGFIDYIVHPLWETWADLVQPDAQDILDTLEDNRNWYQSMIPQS
Chain of human PDE10A1 (Q9Y233 1-779 isoform Q9Y233-1): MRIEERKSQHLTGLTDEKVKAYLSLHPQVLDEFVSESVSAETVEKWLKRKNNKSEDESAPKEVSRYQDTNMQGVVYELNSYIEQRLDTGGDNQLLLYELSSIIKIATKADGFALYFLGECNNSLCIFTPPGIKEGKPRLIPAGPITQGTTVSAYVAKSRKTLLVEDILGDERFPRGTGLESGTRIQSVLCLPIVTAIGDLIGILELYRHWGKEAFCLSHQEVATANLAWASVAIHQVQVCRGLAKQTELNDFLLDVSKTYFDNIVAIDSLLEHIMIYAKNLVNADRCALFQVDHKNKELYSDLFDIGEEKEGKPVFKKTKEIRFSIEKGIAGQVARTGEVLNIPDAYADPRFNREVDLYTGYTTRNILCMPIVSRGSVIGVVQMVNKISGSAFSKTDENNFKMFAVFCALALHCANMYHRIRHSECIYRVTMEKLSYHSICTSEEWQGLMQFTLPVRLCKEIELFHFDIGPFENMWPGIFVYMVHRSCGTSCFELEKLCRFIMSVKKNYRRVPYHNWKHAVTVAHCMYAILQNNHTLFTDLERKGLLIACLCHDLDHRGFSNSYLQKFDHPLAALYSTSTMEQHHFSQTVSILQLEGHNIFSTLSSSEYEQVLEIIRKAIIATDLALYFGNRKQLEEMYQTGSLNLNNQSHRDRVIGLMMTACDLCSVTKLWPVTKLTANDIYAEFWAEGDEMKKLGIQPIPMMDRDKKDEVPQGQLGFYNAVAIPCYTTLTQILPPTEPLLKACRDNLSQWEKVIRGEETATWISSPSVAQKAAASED
Chain of rat PDE4A5 (P54748 whole entry): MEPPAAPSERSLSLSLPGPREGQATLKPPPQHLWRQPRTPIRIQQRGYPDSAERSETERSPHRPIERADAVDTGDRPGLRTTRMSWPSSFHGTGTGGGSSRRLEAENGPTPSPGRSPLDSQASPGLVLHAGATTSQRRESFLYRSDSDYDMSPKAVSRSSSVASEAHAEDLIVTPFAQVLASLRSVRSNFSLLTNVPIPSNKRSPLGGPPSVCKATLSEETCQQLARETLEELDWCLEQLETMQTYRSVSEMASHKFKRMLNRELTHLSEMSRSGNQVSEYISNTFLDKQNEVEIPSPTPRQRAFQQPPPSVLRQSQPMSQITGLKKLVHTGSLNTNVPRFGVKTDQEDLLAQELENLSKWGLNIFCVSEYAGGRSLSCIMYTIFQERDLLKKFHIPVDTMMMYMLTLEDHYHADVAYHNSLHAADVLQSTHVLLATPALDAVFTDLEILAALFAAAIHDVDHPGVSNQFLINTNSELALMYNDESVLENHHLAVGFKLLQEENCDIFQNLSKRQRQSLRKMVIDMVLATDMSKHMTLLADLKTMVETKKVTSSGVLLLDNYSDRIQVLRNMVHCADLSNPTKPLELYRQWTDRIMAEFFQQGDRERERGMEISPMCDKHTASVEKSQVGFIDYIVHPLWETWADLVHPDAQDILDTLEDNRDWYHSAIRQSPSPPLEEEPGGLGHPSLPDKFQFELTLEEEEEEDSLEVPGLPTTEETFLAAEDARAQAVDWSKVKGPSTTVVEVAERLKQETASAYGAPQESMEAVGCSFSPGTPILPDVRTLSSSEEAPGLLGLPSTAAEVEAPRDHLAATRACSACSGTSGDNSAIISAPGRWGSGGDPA
Chain of human PDE8A (O60658 whole entry): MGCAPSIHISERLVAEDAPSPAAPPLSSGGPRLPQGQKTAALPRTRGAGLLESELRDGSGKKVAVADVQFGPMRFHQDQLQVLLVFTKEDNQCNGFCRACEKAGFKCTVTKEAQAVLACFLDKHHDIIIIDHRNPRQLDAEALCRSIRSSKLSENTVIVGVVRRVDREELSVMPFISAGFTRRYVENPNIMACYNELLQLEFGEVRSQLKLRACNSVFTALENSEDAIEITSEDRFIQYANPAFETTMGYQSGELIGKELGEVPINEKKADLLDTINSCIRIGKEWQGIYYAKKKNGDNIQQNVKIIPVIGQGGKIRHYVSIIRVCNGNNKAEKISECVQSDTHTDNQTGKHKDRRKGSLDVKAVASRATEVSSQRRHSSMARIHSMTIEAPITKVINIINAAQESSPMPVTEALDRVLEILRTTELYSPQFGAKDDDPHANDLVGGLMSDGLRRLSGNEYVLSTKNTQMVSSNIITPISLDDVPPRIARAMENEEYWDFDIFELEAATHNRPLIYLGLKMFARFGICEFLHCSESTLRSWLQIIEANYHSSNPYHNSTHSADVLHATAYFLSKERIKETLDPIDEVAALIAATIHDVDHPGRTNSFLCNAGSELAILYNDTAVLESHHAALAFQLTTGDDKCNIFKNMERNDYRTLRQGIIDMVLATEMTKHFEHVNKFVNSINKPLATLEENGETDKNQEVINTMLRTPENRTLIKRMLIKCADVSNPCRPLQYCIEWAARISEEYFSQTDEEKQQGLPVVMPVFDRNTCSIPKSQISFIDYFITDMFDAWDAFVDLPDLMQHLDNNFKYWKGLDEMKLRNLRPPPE
Chain of human PDE11A4 (Q9HCR9 whole entry): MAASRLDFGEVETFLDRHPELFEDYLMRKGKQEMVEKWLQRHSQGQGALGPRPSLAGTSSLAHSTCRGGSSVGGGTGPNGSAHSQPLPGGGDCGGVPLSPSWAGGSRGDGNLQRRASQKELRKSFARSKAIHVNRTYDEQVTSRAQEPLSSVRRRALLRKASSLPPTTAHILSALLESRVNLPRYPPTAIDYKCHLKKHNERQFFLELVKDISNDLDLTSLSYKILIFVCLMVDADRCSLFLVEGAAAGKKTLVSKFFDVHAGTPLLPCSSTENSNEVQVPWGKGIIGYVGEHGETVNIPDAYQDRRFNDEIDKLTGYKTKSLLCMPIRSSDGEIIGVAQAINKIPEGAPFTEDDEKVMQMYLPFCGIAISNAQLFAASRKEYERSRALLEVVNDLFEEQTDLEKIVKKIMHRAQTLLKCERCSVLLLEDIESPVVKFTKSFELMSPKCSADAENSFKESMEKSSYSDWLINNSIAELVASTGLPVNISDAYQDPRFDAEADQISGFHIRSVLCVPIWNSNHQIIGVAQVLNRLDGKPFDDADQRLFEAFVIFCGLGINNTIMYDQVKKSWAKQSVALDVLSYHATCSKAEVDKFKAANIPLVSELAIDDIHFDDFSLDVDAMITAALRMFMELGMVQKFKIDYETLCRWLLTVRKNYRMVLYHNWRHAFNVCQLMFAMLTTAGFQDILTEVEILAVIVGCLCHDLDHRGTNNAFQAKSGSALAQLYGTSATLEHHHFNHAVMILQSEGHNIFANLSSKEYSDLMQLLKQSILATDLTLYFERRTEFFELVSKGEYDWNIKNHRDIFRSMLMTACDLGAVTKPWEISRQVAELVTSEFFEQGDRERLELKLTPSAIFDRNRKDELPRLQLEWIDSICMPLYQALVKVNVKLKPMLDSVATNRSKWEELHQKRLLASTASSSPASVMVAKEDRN
Chain of human PDE1C (Q14123 whole entry): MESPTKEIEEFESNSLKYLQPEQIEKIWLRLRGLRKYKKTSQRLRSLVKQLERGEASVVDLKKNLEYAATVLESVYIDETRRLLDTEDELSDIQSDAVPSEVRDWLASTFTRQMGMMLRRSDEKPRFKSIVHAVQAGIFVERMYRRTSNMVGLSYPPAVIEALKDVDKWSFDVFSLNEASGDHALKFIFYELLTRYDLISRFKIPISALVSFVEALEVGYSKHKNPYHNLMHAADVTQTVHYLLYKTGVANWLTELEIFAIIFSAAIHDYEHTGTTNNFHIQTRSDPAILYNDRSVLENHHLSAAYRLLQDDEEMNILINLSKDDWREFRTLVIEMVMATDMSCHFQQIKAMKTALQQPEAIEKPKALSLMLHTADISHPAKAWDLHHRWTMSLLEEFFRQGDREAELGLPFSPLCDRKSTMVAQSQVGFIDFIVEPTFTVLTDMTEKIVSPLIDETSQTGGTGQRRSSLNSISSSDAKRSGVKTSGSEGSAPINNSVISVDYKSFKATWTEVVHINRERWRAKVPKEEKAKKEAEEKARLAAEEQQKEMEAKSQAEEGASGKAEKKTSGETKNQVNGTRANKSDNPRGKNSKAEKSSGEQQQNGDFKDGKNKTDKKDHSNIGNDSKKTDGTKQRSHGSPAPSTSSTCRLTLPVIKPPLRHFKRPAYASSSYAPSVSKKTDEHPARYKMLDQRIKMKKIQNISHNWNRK
Chain of Human PDE4B2 (Q07343 324-659): as the sequence (Q07343 324-659 T579A) above, with A256T counted along it

CCOC(=O)c1cc2c(=O)n3ccccc3nc2n(C2CCCCC2)/c1=N\C(C)=O [BC54, ethyl (2Z)-2-(acetylimino)-1-cyclohexyl-5-oxo-1,5-dihydro-2H-dipyrido[1,2-a:2′,3′-d] pyrimidine-3-carboxylate]
IC50 (human PDE7A): 140 nM
Composite Z score (PDE8A): −2.35
IC50 (human PDE11A4): ~3000 nM
potency in 5FOA growth assay [1]: significant potency at sub-micromolar concentrations
reduction of stationary phase viability [2]: approximately ten-fold
IC50 (human PDE9A2): > 10000 nM
IC50 (Human PDE4B2): 50 to 110 nM
IC50 (rat PDE2A): ~3000 nM
Composite Z score (murine PDE4B3): > 40
IC50 (Human PDE4D2): 50 to 110 nM
TNFα production [3]: significantly reduces
Composite Z score (murine PDE4A1): > 40
Composite Z score (rat PDE4A5): > 40
Composite Z score (human PDE7A1): > 40
IC50 (PDE7B [4]): 140 nM
IC50 (Human PDE4A10): 50 to 110 nM
IC50 (human PDE5A1): > 10000 nM
IC50 (human PDE1C): > 10000 nM
CLL apoptosis (CLL cells; Patient 1): 87.3±0.76
CLL apoptosis (CLL cells; Patient 2): 58.8±3.12
CLL apoptosis (CLL cells; Patient 3): 39.8±1.79
IC50 (human PDE3B): > 10000 nM
selectivity for PDE4 and PDE7 relative to PDE2A and PDE11A [5]: greater than 20 fold
IC50 (human PDE8A): > 10000 nM
IC50 (human PDE10A1): > 10000 nM
Composite Z score (PDE11A): 7.74
IL-2 production [6]: significantly reduces
IC50 [7]: 124 ± 8.8 nM

Cc1ccc([N+](=O)[O-])cc1S(=O)(=O)N(C)C [BRL50481, 3-(N,N-dimethylsulfonamido)-4-methyl-nitrobenzene]
IC50 (PDE7A): 150 nM
IC50 (PDE7B [8]): 12100 nM
CLL apoptosis (CLL cells; Patient 1): 52.5±0.78
CLL apoptosis (CLL cells; Patient 2): 26.3±1.02
CLL apoptosis (CLL cells; Patient 3): 5.1±0.72

COc1ccc(C2CNC(=O)C2)cc1OC1CCCC1 (stereo not drawn) [rolipram]
CLL apoptosis (CLL cells; Patient 1): 76.7±0.76
CLL apoptosis (CLL cells; Patient 2): 35.6±0.7
CLL apoptosis (CLL cells; Patient 3): 20.3±2.18
